Measurements pooled from the literature.
Protocols differ between the studies behind these lines.
Cell line: HeLa
Effect on: cell growth or viability

COc1cc(C)c(-c2c(C)cc(OC)c3c(=O)cc(-c4ccccc4Br)oc23)c2oc(-c3ccccc3Br)cc(=O)c12 — IC50 (MTT; 48 h): 18.5 µM
CC1(C)SC2C(NC(=O)C(NC(=O)C3=C(O)C4(CC4)NC3=O)c3ccccc3)C(=O)N2C1C(=O)O (centres unmarked) — IC50 (ATP luminescence; 48 h): 103 µg/mL
CC1(C)CC[C@]2(C(=O)O)CC[C@]3(C)C(=CC[C@@H]4[C@@]5(C)CC[C@H](O)C(C)(C)[C@@H]5CC[C@]43C)[C@@H]2C1 — IC50 (MTT; 48 h): 34.8 µM
COc1ccc2oc(C(=O)c3ccccc3)cc2c1-c1ccccc1 — IC50: > 50 µM
Cc1ccc(C#CC#Cc2ccc(C)cc2)cc1 — IC50 (MTT; 24 h): 70.5 µg/mL
COc1cc(OC)c2c(=O)cc(-c3ccccc3Br)oc2c1-c1c(OC)cc(OC)c2c(=O)cc(-c3ccccc3Br)oc12 — IC50 (MTT; 48 h): 10.4 µM
C=CCC[C@@H]1NC(=O)[C@H]2CCCN2C(=O)[C@H](Cc2ccccc2)NC(=O)C(C)(C)NC1=O — IC50 (XTT): > 100 µM
CC1(C)S[C@@H]2[C@H](NC(=O)C(C(=O)O)c3ccccc3)C(=O)N2[C@H]1C(=O)O (some centres unmarked) — IC50 (ATP luminescence; 48 h): 76.2 µg/mL
COc1cc(OC)c2c(=O)cc(-c3ccccc3)oc2c1 — IC50 (MTT; 48 h): 73.7 µM
CCCC(O)C#CC#CC(O)CCC (centres unmarked) — IC50 (MTT; 24 h): 19.3 µg/mL
COC(=O)CN=c1scc(-c2ccccc2)n1-c1ccccc1[N+](=O)[O-] — IC50 (MTT): 6.02 µM
O=c1[nH]cc(F)c(=O)[nH]1 — IC50 (72 h): 0.54 µM
CN(C)CCOc1cc(NC(=O)c2cc(Cl)cc(C(=O)Nc3cc(OCCN(C)C)c4ccccc4n3)n2)nc2ccccc12 — IC50 (ATP luminescence; 72 h): 3.2 µM
COc1ccc(-c2cc(=O)c3c(OC)cc(OC)cc3o2)cc1 — IC50 (MTT; 48 h): 33 µM
Oc1c(I)cc(I)c2cccnc12 — IC50 (MTT; 48 h): > 100 µM
CC(=O)c1ccc(-c2cccc(NC(=O)CCc3cccc4c3B(O)OC4)c2)cc1 — IC50 (ATP luminescence): 1.27 µM
O=C(Nc1cc(OCCN2CCCC2)c2ccccc2n1)c1cc(OCCN2CCCC2)cc(C(=O)Nc2cc(OCCN3CCCC3)c3ccccc3n2)n1 — IC50 (ATP luminescence; 72 h): 2.3 µM
CCOc1cc(OCC)cc(C(=O)O[C@@H]2CN3Cc4c(cc5c(c4OC)OCO5)[C@@]24C=C[C@H](OC)C[C@@H]34)c1 — IC50 (WST-1; 48 h): 5 µM
COc1ccc(OC)c(-c2c(C(=O)c3cc(OC)c(OC)c(OC)c3)sc3ccccc23)c1 — IC50 (MTT; 72 h): > 10 µM
NCCOc1cc(NC(=O)c2cccc(C(=O)Nc3cc(OCCN)c4ccccc4n3)n2)nc2ccccc12 — IC50 (ATP luminescence; 72 h): 1.2 µM
C(C#CCC1CCCCC1)#CCC1CCCCC1 — IC50 (MTT; 24 h): 117 µg/mL
C#CCOc1cc(C(=O)Nc2cc(OCCN)c3ccccc3n2)nc(C(=O)Nc2cc(OCCN)c3ccccc3n2)c1 — IC50 (ATP luminescence; 72 h): 5.2 µM
CC1(C)SC2C(NC(=O)C(NC(=O)C3=C(O)C(Cc4ccc([N+](=O)[O-])cc4)NC3=O)c3ccccc3)C(=O)N2C1C(=O)O (centres unmarked) — IC50 (ATP luminescence; 48 h): 133 µg/mL
O=C(Nc1cc(OCCN2CCCC2)c2ccccc2n1)c1cc(OCc2ccc(F)cc2)cc(C(=O)Nc2cc(OCCN3CCCC3)c3ccccc3n2)n1 — IC50 (ATP luminescence; 72 h): 13 µM
C[C@@H](O)C(=O)CCCCC[C@@H]1NC(=O)[C@H]2CCCN2C(=O)[C@H](Cc2ccccc2)NC(=O)C(C)(C)NC1=O — IC50 (XTT): 0.17 µM
NCCOc1cc(C(=O)Nc2cc(OCCN)c3ccccc3n2)nc(C(=O)Nc2cc(OCCN)c3ccccc3n2)c1 — IC50 (ATP luminescence; 72 h): 2.5 µM
COc1cccc2c1C(=O)c1c(O)c3c(c(O)c1C2=O)C[C@@](O)(C(=O)CO)C[C@@H]3O[C@H]1C[C@H](N)[C@H](O)[C@H](C)O1 — IC50 (MTT; 24 h): 1.71 µg/mL
c1cnc2c(c1)ccc1cccnc12 — IC50 (MTT; 48 h): > 50 µM
COc1cc(C#CC#Cc2cc(OC)cc(OC)c2)cc(OC)c1 — IC50 (MTT; 24 h): 4.51 µg/mL
COc1ccc(C(=O)O[C@@H]2CN3Cc4c(cc5c(c4OC)OCO5)[C@@]24C=C[C@H](OC)C[C@@H]34)cc1 — IC50 (WST-1; 48 h): > 10 µM
CCN1CCN(C(=O)N[C@@H](C(=O)N[C@@H]2C(=O)N3[C@@H]2SC(C)(C)[C@@H]3C(=O)O)c2ccccc2)C(=O)C1=O — IC50 (ATP luminescence; 48 h): 68.2 µg/mL
Cc1c(O)c(=O)ccn1-c1ccc(C(=O)O)cc1 — IC50 (MTT; 72 h): 600 µM
COc1cccc(C(=O)c2cc3c(-c4ccccc4)c(O)ccc3o2)c1 — IC50: 27 µM
COc1cccc(Oc2ccccc2NC(=O)CNC(=O)c2c(C)cc(C)cc2C)c1 — IC50: 6.5 µM
CC1(C)SC2C(NC(=O)C(NC(=O)C3=C(O)CN(c4ccccc4)C3=O)c3ccccc3)C(=O)N2C1C(=O)O (centres unmarked) — IC50 (ATP luminescence; 48 h): 87 µg/mL
Cc1ccc2c(Br)cc(Br)c(O)c2n1 — IC50 (MTT; 48 h): > 150 µM
COc1cc(OC)c2c(=O)cc(-c3cccc(Br)c3)oc2c1 — IC50 (MTT; 48 h): 72 µM
COc1ccccc1C(=O)c1cc2c(-c3ccccc3)c(OC)ccc2o1 — IC50: > 50 µM
COc1cc(OC)c2c(=O)cc(-c3ccc(Br)cc3)oc2c1-c1c(OC)cc(OC)c2c(=O)cc(-c3ccc(Br)cc3)oc12 — IC50 (MTT; 48 h): 96.1 µM
COc1cc(OC)cc(C(=O)c2cc3c(-c4ccccc4)c(OC)ccc3o2)c1 — IC50: > 50 µM
COc1cc(C)c(-c2c(C)cc(OC)c3c(=O)cc(-c4cccc(Br)c4)oc23)c2oc(-c3cccc(Br)c3)cc(=O)c12 — IC50 (MTT; 48 h): > 100 µM
C#CCOc1ccc(C(=O)c2cccc(NC(=O)CCc3cccc4c3B(O)OC4)c2)cc1 — IC50 (ATP luminescence; 72 h): 1.33 µM
CC1(C)S[C@@H]2[C@H](NC(=O)[C@H](N)c3ccccc3)C(=O)N2[C@H]1C(=O)O — IC50 (ATP luminescence; 48 h): 72.7 µg/mL
COc1cc(C)cc2oc(-c3ccc(N(C)C)cc3)cc(=O)c12 — IC50 (MTT; 48 h): 24.2 µM
